{"data": "Assay results of several laboratories", "note": "Lines come from different studies, so protocols differ."}
{"SMILES": "CNc1ncc2c(/C=C/C(=O)N3CCC(C)CC3)nn(CC3CCCC3)c2n1", "cell line": "OE33", "effect on": "cell growth or viability", "method": "resazurin", "time": "5 days", "measurement": "EC50", "result": "> 30 µM"}
{"SMILES": "CCOC(=O)c1nn(-c2cccc(Cl)c2)/c(=N/N=C(\\C)c2ccc(NC(=O)c3ccc(Cl)cc3)cc2)s1", "cell line": "HepG2", "effect on": "cell growth or viability", "method": "MTT", "tested at": "0.156 µM", "measurement": "viability", "result": "24.6%"}
{"SMILES": "O=C(Nc1ccccc1)Nc1ccc(Oc2nnc(-c3ccc(Cl)cc3)c3ccccc23)cc1", "cell line": "HepG2", "effect on": "cell growth or viability", "method": "MTT", "tested at": "0.312 µM", "measurement": "cell death", "result": "93%"}
{"SMILES": "CC(=O)c1nn(-c2ccc(C)cc2)/c(=N/N=C(\\C)c2ccc(NC(=O)c3ccccc3)cc2)s1", "cell line": "HepG2", "effect on": "cell growth or viability", "method": "MTT", "tested at": "0.625 µM", "measurement": "viability", "result": "5.4%"}
{"SMILES": "CNc1ncc2c(/C=C/C(=O)N3CCC(OC)CC3)nn(Cc3ccccc3OC)c2n1", "cell line": "OE33", "effect on": "cell growth or viability", "method": "resazurin", "time": "5 days", "measurement": "EC50", "result": "7.72 µM"}
{"SMILES": "O=C(Nc1cccc([N+](=O)[O-])c1)Nc1cccc(C(F)(F)F)c1", "cell line": "LAD2", "effect on": "degranulation", "measurement": "IC50", "result": "0.28 µM"}
{"SMILES": "CNc1ncc2c(/C=C/C(=O)N3CCC(O)CC3)nn(CC3CCCC3)c2n1", "cell line": "OE33", "effect on": "cell growth or viability", "method": "resazurin", "time": "5 days", "measurement": "EC50", "result": "> 30 µM"}
{"SMILES": "O=C(Nc1ccc(C(F)(F)F)cc1)Nc1cccc(Br)c1", "cell line": "LAD2", "effect on": "degranulation", "measurement": "IC50", "result": "1.24 µM"}
{"SMILES": "CNc1ncc2c(/C=C/C(=O)N3CCC(COC)CC3)nn(Cc3cccc(C)c3)c2n1", "cell line": "OE33", "effect on": "cell growth or viability", "method": "resazurin", "time": "5 days", "measurement": "EC50", "result": "> 30 µM"}
{"SMILES": "CC(C)(C)c1cnc(CSc2cnc(NC(=O)C3CCN(CCCCCCCCSc4cccc5c4C(=O)N(C4CCC(=O)NC4=O)C5=O)CC3)s2)o1 (centres unmarked)", "cell line": "HH", "effect on": "cell growth or viability", "method": "CCK-8", "tested at": "0.15 µM", "measurement": "viability", "result": "16.5%"}
{"SMILES": "Cc1sc2c(c1C)C(c1ccc(Cl)cc1)=N[C@@H](CC(=O)NCCCCCCCCNC(=O)COc1cccc3c1C(=O)N(C1CCC(=O)NC1=O)C3=O)c1nnc(C)n1-2 (some centres unmarked)", "cell line": "Ramos", "effect on": "cell growth or viability", "method": "ATP luminescence", "time": "72 h", "measurement": "IC50", "result": "0.012 µM"}
{"SMILES": "CC(=O)Nc1ccc(Oc2nnc(-c3ccc(Cl)cc3)c3ccccc23)cc1", "cell line": "HepG2", "effect on": "cell growth or viability", "method": "MTT", "tested at": "5 µM", "measurement": "cell death", "result": "93.5%"}
{"SMILES": "CC1CCN(C(=O)/C=C/c2nn(CC3CCCC3)c3ncnc(N)c23)CC1", "cell line": "OE33", "effect on": "cell growth or viability", "method": "resazurin", "time": "5 days", "measurement": "EC50", "result": "> 30 µM"}
{"SMILES": "CC(=O)c1nn(-c2ccccc2Cl)/c(=N/N=C(\\C)c2ccc(NC(=O)c3ccccc3)cc2)s1", "cell line": "HepG2", "effect on": "cell growth or viability", "method": "MTT", "tested at": "0.625 µM", "measurement": "viability", "result": "5.95%"}
{"SMILES": "COC1CCN(C(=O)/C=C/c2nn(CC3CCCC3)c3ncnc(N)c23)CC1", "cell line": "OE33", "effect on": "cell growth or viability", "method": "resazurin", "time": "5 days", "measurement": "EC50", "result": "> 30 µM"}
{"SMILES": "CC(C)(C)c1cnc(CSc2cnc(NC(=O)C3CCN(CCCCCCCCSc4cccc5c4CN(C4CCC(=O)NC4=O)C5=O)CC3)s2)o1 (centres unmarked)", "cell line": "HH", "effect on": "cell growth or viability", "method": "trypan blue", "time": "48 h", "measurement": "IC50", "result": "0.114 µM"}
{"SMILES": "C=CC(=O)NC1CCN(c2ncc3ncnc(Nc4ccc(Oc5ccc6c(c5)ncn6C)c(C)c4)c3n2)CC1", "cell line": "DMS-273", "effect on": "cell growth or viability", "measurement": "EC50", "result": "0.338 µM"}
{"SMILES": "CCOC(=O)c1nn(-c2cccc(Cl)c2)/c(=N/N=C(\\C)c2ccc(NC(=O)c3ccccc3)cc2)s1", "cell line": "HepG2", "effect on": "cell growth or viability", "method": "MTT", "tested at": "1.25 µM", "measurement": "viability", "result": "2.72%"}
{"SMILES": "CC(C)OC(=O)C(n1cccn1)n1cccn1", "cell line": "A-431", "effect on": "cell growth or viability", "method": "MTT", "time": "72 h", "measurement": "IC50", "result": "> 50 µM"}
{"SMILES": "CC(=NNC(=O)c1cccnc1)c1ccc(Nc2nnc(-c3ccc(Cl)cc3)c3ccccc23)cc1", "cell line": "HepG2", "effect on": "cell growth or viability", "method": "MTT", "tested at": "0.312 µM", "measurement": "cell death", "result": "6.41%"}
{"SMILES": "CC(C)(C)c1cnc(CSc2cnc(NC(=O)C3CCN(C(=O)COCCOCCSc4cccc5c4C(=O)N(C4CCC(=O)NC4=O)C5=O)CC3)s2)o1 (centres unmarked)", "cell line": "HH", "effect on": "cell growth or viability", "method": "CCK-8", "tested at": "0.4 µM", "measurement": "viability", "result": "47.3%"}
{"SMILES": "O=C(Nc1ccc(Oc2nnc(-c3ccc(Cl)cc3)c3ccccc23)cc1)c1cccc([N+](=O)[O-])c1", "cell line": "HepG2", "effect on": "cell growth or viability", "method": "MTT", "tested at": "2.5 µM", "measurement": "cell death", "result": "96.4%"}
{"SMILES": "CNc1ncc2c(/C=C/C(=O)N3CCCCC3)nn(CC3CCCC3)c2n1", "cell line": "OE33", "effect on": "cell growth or viability", "method": "resazurin", "time": "5 days", "measurement": "EC50", "result": "> 30 µM"}
{"SMILES": "CC(=NNC(=O)c1ccccc1Br)c1ccc(Nc2nnc(-c3ccc(Cl)cc3)c3ccccc23)cc1", "cell line": "HepG2", "effect on": "cell growth or viability", "method": "MTT", "tested at": "0.312 µM", "measurement": "cell death", "result": "14.6%"}
{"SMILES": "CC(C)(C)c1cnc(CSc2cnc(NC(=O)C3CCN(C(=O)CCCSc4cccc5c4C(=O)N(C4CCC(=O)NC4=O)C5=O)CC3)s2)o1 (centres unmarked)", "cell line": "HH", "effect on": "cell growth or viability", "method": "CCK-8", "tested at": "0.5 µM", "measurement": "viability", "result": "17.8%"}
{"SMILES": "O=C(Nc1ccc(Oc2nnc(-c3ccc(Cl)cc3)c3ccccc23)cc1)c1ccccc1", "cell line": "HepG2", "effect on": "cell growth or viability", "method": "MTT", "tested at": "78 nM", "measurement": "cell death", "result": "3.97%"}
{"SMILES": "CC(C)(C)c1cnc(CSc2cnc(NC(=O)C3CCN(CCCCCCCSc4cccc5c4C(=O)N(C4CCC(=O)NC4=O)C5=O)CC3)s2)o1 (centres unmarked)", "cell line": "HH", "effect on": "cell growth or viability", "method": "CCK-8", "tested at": "50 nM", "measurement": "viability", "result": "96%"}
{"SMILES": "CCOC1CCN(C(=O)/C=C/c2nn(Cc3cccc(C)c3)c3nc(NC)ncc23)CC1", "cell line": "OE33", "effect on": "cell growth or viability", "method": "resazurin", "time": "5 days", "measurement": "EC50", "result": "2.28 µM"}
{"SMILES": "CC(=NNC(=O)c1ccncc1)c1ccc(Nc2nnc(-c3ccc(Cl)cc3)c3ccccc23)cc1", "cell line": "HepG2", "effect on": "cell growth or viability", "method": "MTT", "tested at": "0.156 µM", "measurement": "cell death", "result": "17.1%"}
